The list is not random: actives were taken first. Their share in the collection is about 4.7%.
AHR act – activates the human aryl hydrocarbon receptor. activation, % at 5 µM. 2.5% of 320,000 active. P35869. AHR-responsive luciferase reporter cells, luminescence. AID 2796; in the data active means activation above about 47%;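 further: 0% = vehicle wells and 100% = reference agonist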
FXN GAA850 act – frataxin GAA850 promoter activation | HEK293 lucGAA850 FXN promoter luciferase reporter, 24 h; percent of 10 µM SAHA response | 0.56% of 360,000 active | activation, % at 6 µM;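 active means activation above the average of all compounds screened plus 3 SD, cutoff fixed separately per campaign, cut at about 7.5% in these data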;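 further: 0% = DMSO wells and 100% = 10 µM SAHA wells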
MC4R ag barr – activates human MC4R beta-arrestin recruitment | P32245 | U2OS MC4R beta-arrestin complementation, luminescence; percent of melanotan II response, DMSO zero | activation, % at 8.9 µM | 0.98% of 360,000 active | AID 540308;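 active means activation above a per-plate cutoff, the mean activation of sample wells on that plate plus 3 SD, cut at about 8% in these data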
m5-HT2A agonist – agonists of mouse serotonin 5-HT2A receptor (HTR2A). CHO-K1 mHTR2A beta-arrestin complementation, luminescence; percent of 30 µM serotonin response. activation, % at 7.6 µM. P35363. 0.66% of 360,000 active. AID 624169;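 active means activation above a run cutoff, the mean activation of all tested compounds plus 3 SD, cut at about 14% in these data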;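 further: 0% = plate median of compound wells and 100% = 30 µM serotonin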
Target sequence (P35363 whole entry, looked up): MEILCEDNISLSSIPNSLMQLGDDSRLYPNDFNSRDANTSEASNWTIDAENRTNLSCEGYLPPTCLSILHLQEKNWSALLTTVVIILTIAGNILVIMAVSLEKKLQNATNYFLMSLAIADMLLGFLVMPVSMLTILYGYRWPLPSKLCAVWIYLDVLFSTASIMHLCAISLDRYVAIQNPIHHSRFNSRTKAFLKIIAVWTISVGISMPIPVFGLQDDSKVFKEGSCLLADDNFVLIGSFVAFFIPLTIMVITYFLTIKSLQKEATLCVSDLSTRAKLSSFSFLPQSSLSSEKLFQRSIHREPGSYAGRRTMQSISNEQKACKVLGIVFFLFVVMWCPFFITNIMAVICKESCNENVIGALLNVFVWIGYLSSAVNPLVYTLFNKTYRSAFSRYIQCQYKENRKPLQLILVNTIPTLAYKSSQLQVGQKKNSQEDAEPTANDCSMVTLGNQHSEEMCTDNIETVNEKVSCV
MC4R antagonist – human MC4R antagonism in cAMP assay. inhibition, % at 6.5 µM. 0.48% of 360,000 active. P32245. MC4R-expressing cells, MTII-stimulated cAMP, LANCE TR-FRET;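 active means inhibition above its plate's cutoff, the mean of tested wells on that plate plus 3 SD, cut at about 29% in these data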;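 further: 0% = Melanotan II alone and 100% = Melanotan II plus saturating MCL0020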
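System – human MC4R-expressing U2OS cells · Also added – Melanotan II · Dosing – one concentration, 6.5 µM nominal · Timing – 30-min compound, 1-h challenge, 1-h detection, room temperature · Measured by – Eu-cAMP/anti-cAMP TR-FRET, emission 671 nm · Replicates – singlicate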
GAA30 counter – GAA30 FXN promoter activation counter-screen; shares compounds with FXN GAA850 act; HEK293 lucGAA30 FXN promoter luciferase, 24 h; DMSO = 0%, 5 µM ipriflavone = 100%; activation, % at 6 µM; 66% of 1,900 active; AID 588350;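 active means mean activation above the mean of solvent-only control wells plus 3 SD, cut at about 22% in these data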;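 further: counterscreen of GAA850 promoter hits where activity marks nonselective or luminescence artifacts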
FXN GAA850 conf – GAA850 FXN promoter activation confirmation; shares compounds with FXN GAA850 act; HEK293 lucGAA850 FXN promoter luciferase reporter, 24 h; 100% = activation by SAHA; activation, % at 6 µM; 86% of 1,900 active;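 active means mean activation above a set limit taken from the primary screen, cut at about 8% in these data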;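 further: 0% = DMSO wells and 100% = 10 µM SAHA wells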
Numbers without * were called inactive; . = not tested or not shown.

SMILES	AHR act	FXN GAA850 act	MC4R ag barr	m5-HT2A agonist	MC4R antagonist	GAA30 counter	FXN GAA850 conf
CCS(=O)(=O)N1Cc2ccccc2CC1C(=O)Nc1nc(C)cs1 (stereo not drawn)	1	7.9*	0	0	1	79*	33*
COc1ccc2c(c1)oc(=O)c1cc(OC)ccc12	0	7.9*	-1	5	1	122*	44*
CN(C)/C=C/c1c([N+](=O)[O-])c2ccc(O)cc2n1-c1ccccc1	2	1	1	-6	-6	.	.
Cc1nn(C(=O)c2nn(C)cc2[N+](=O)[O-])c(C)c1Cl	0	0	-2	-3	9	.	.
NC(=O)CC1C(=O)N(c2ccccc2)C(=S)N1NC(=O)c1ccccc1 (stereo not drawn)	.	8.9*	-1	-1	7	77*	20*
Cc1cc(NC(=O)NC2(C(F)(F)F)Oc3ccc(Cl)cc3O2)no1 (stereo not drawn)	-1	18*	7	-1	-15	30*	15*
CC(C)c1ccc(N(C(=O)c2csnn2)C(C(=O)NC2CCCC2)c2ccncc2)cc1 (stereo not drawn)	12	20*	2	6	4	67*	24*
CCc1c(-c2cccc(OC)c2)ncn1Cc1cccc(-c2ccccc2)c1	.	.	.	-7	.	.	.
CC1(Cc2ccccc2OC(F)(F)F)C(=O)Nc2ccc(-c3ccsc3)cc21 (stereo not drawn)	.	9.6*	1	1	3	-2	3
CC(C)C[C@H](CO)N(Cc1ccccc1)S(=O)(=O)N(Cc1ccccc1)[C@@H](CO)CC(C)C	10	4	-1	9	21	.	.
Cc1nn(-c2nnc(NC3CCCCC3)nn2)c(C)c1Br	33	8.6*	2	8	10	124*	40*
FC(F)(F)c1nc(-c2ccncc2)ncc1-c1nnnn1-c1ccccc1	1	0	-1	2	14	.	.
CCCCn1cnc2c(SCc3ccccc3F)nc(N)nc21	.	8.3*	-2	0	5	57*	25*
C(=C\c1nc(-c2cccnc2)no1)/c1ccccc1	5	8.7*	-3	-4	0	124*	43*
Cc1cc(NS(=O)(=O)c2ccc(NC(=S)NC(=O)c3ccc(F)cc3)cc2)no1	-1	3	-3	-1	4	.	.
CCOC(=O)C1=C(COC(=O)CNS(=O)(=O)c2ccc(NC(C)=O)cc2)NC(=O)NC1C (stereo not drawn)	.	-1	1	9	-1	.	.
CC(=O)c1ccccc1Oc1ncnc(N)c1[N+](=O)[O-]	5	0	0	6	-1	.	.
N#C/C(=C(/O)c1ccc(Cl)cc1)c1nc2ccccc2[nH]1	8	1	8	0	2	.	.
O=C(NCc1cccnc1)NC1(C(F)(F)F)Oc2ccc(Cl)cc2O1 (stereo not drawn)	3	12*	-1	-4	-2	26*	18*
C=CCNCCCCOc1ccc(OCc2ccccc2)cc1	-3	9.1*	2	-3	-6	102*	49*
Cn1c2nc3ccccc3c-2nc2ccccc21	.	11*	0	0	-39	115*	35*
CC(=O)Oc1ccc(-c2csc(Nc3ccccn3)n2)cc1	.	2	-1	3	-2	.	.
Cc1cc2nc(C(C)(C)C)c(Cc3ccccc3)n2c(C)c1Br	.	.	.	-2	.	.	.
O=C1C=CC(=O)c2c(O)c(N3CCN(CCOCCO)CC3)c(Br)c(O)c21	.	14*	-5	-4	-21	-98	-30
Cc1ccc(Cl)cc1NC(=O)C(Cc1ccccc1)N1C(=O)C2C3CCC(C3)C2C1=O (stereo not drawn)	2	15*	2	-7	-2	19	9.4*
Cc1c(NS(=O)(=O)c2cccs2)cccc1-c1nc2cccnc2s1	4	3	0	-1	8	.	.
O=C(N/N=C/C(Br)=C/c1ccccc1)c1cc(-c2ccco2)[nH]n1	9	8.3*	-2	-4	9	4	13*
